HTR5A ag ctr: HTR5A agonists in luminescence cell assay, primary screen, counter-screen for OPRM1-OPRD1 heterodimer agonist project, full-deck HTS | 5-hydroxytryptamine receptor 5A (Homo sapiens), P47898 | cell-based | activation, % at 9.3 µM | actives 0.61% (n = 340,000); in the data active = activation mostly above about 9.5%, no sharp cut-off; inactive = mostly below about 7.6%
Target sequence (P47898 whole entry, looked up): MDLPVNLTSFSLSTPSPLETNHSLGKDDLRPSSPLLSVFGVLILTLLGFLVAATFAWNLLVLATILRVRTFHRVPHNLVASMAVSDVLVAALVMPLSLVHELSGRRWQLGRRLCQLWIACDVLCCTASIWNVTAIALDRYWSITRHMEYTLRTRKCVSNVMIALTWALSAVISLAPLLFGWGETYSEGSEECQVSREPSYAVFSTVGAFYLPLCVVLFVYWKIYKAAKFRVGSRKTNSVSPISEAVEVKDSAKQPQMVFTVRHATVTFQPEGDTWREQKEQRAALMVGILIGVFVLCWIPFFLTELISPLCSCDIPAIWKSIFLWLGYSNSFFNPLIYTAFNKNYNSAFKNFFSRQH
Hep lipid drop: inhibitors of hepatocyte lipid droplet formation, primary screen, imaging, high-throughput imaging, BODIPY stain; AML12 mouse hepatocytes, oleate lipid droplets; inhibition, % at 6.5 µM; actives 0.4% (n = 240,000);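 active = lipid droplet intensity inhibited by at least 50%, with more than 500 cells counted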
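Assay system: AML12 mouse liver cells | Compound: 6.5 µM single-point dosing | Schedule: Overnight exposure | Technique: Fluorescence imaging, 20x objective, two fields per well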
HTR5A inv ag: HTR5A inverse agonists in luminescence cell assay, primary screen, counter-screen for OPRM1-OPRD1 heterodimer inverse agonist project, full-deck HTS. HTR5A cell line, inverse agonism. inhibition, % at 9.3 µM. actives 0.083% (n = 340,000). AID 504634, 2011; in the data active = inhibition mostly above about 23%, no sharp cut-off; inactive = mostly below about 18%
MOR-DOR ag: agonists of OPRM1-OPRD1 heterodimerization, primary screen, cell-based, luminescence. cells. actives 0.3% (n = 340,000). activation, % at 9.3 µM. Mu-type opioid receptor (Homo sapiens) + Delta-type opioid receptor (Homo sapiens), …; in the data active = activation above about 18%
MOR-DOR inv ag: inverse agonists of MOR-DOR heterodimerization, primary screen, cell-based, luminescence. cell-based MOR-DOR heterodimer luminescence, inverse agonism. inhibition, % at 9.3 µM. AID 504357, 2011. Mu-type opioid receptor (Homo sapiens) + Delta-type opioid receptor (Homo sapiens), …. actives 0.21% (n = 340,000); in the data active = inhibition above about 22%, passing the limit was not always enough
Large screens that a line does not name were inactive. The list is not random: actives were taken first. Their share in the collection is about 1.4%.

CCN(CCCNC(=O)C1CCCN(S(=O)(=O)CC)C1)c1cccc(C)c1 (stereo not given)	none (no result: Hep lipid drop)
O=C(c1ccccc1Cl)N1CCC(N2CCC(C(=O)N3CCCC3)CC2)CC1	HTR5A ag ctr 13
CC#CCN(Cc1ccco1)C(=O)c1ccc(OC2CCN(Cc3ccccn3)CC2)cc1	HTR5A ag ctr 9.8
Nc1ccc(-c2c3ccc(=O)cc-3oc3cc(O)ccc23)c(C(=O)O)c1	MOR-DOR inv ag 32 (no result: Hep lipid drop)
O=C(N/N=C/c1cccnc1)c1ccc(NC(=O)c2ccccc2Cl)cc1	none
COc1ccc(Nc2nc(Nc3ccc(OC)cc3)nc(SC3=NCCS3)n2)cc1	HTR5A ag ctr 9.8
COc1ccc(-n2c(N)c(C(=O)Nc3c(C)n(C)n(-c4ccccc4)c3=O)c3nc4ccccc4nc32)cc1	none
Nc1ccc(N(CCO)CCO)cc1	HTR5A ag ctr 12
C/C(=N/NS(=O)(=O)c1cc(C)ccc1C)c1c[nH]c2ccccc12	HTR5A ag ctr 12
CCOc1cc(C(=O)N/N=C/c2ccsc2)cc(OCC)c1OCC	HTR5A ag ctr 14
COc1ccccc1NC(=O)COC(=O)c1cc2c(s1)CCC2	none (no result: Hep lipid drop)
COc1ccc(CNC(=O)COC(=O)/C=C/c2ccc(Cl)cc2)cc1	none
O=C(NNC(=S)NCc1ccco1)c1ccc(S(=O)(=O)N2CCOCC2)cc1	none
Oc1ccc2ccccc2c1-c1sc(Nc2ccccc2)n[n+]1-c1ccc(F)cc1	none
CCOC(=O)C1(CCOc2ccccc2)CCN(CCCn2cccn2)CC1	none
CCN(CC)C(=O)CSc1ncnc2sc(-c3ccccc3)cc12	HTR5A ag ctr 9.3
O=C(NNC(=O)C1CC(c2cccs2)=NO1)Nc1ccc(Cl)cc1 (stereo not given)	none
O=S(=O)(Nc1cccc(S(=O)(=O)N2CCCC2)c1)c1cccs1	none (no result: Hep lipid drop)
CCN(CCCNC(=O)C1CCN(S(=O)(=O)c2cnc[nH]2)CC1)c1cccc(C)c1	HTR5A ag ctr 11 (no result: Hep lipid drop)
CC12CCC(O)CC1=CCC1C2CCC2(C)C(c3ccn[nH]3)CCC12 (stereo not given)	none (no result: Hep lipid drop)
COc1ccccc1C1CCN(C(=O)c2ccccc2)CC1	none (no result: Hep lipid drop)
CCC(CC)c1nnc(NC(=O)c2cc([N+](=O)[O-])ccc2N2CCOCC2)s1	none (no result: Hep lipid drop)
CN1C(=O)C2(NCCc3c2[nH]c2ccccc32)c2ccccc21 (stereo not given)	none
COc1ccc(C(C(=O)NC2CCCCC2)N(C(=O)CCl)c2ccc(Cl)cc2)cc1 (stereo not given)	HTR5A ag ctr 66, MOR-DOR ag 89
CCN1CCN(C(=O)c2ccc3c(=O)n(C4CCCC4)c(=S)[nH]c3c2)CC1	HTR5A ag ctr 9.3
O=C(CN1CCN(CCC(=O)Nc2ccccc2F)CC1)Nc1ccc(Cl)cc1	HTR5A ag ctr 13 (no result: Hep lipid drop)
O=C(NCCN1CCOCC1)C1(C(F)(F)F)C/C(=C\Cc2ccccc2)CCCO1 (stereo not given)	none (no result: Hep lipid drop)
COc1ccc(C(CNC(=O)c2ccc(NS(=O)(=O)c3ccc(F)c(C)c3)cc2)N2CCCC2)cc1 (stereo not given)	none (no result: Hep lipid drop)
Cc1ccc2nc(Cl)c(/C=N/NC(=O)[C@H]3C[C@@H]3c3ccccc3)cc2c1	Hep lipid drop 105
Cc1sc(NC(=S)Nc2ccc(F)cc2)c(C(N)=O)c1C	none
COc1ccc(-c2nc3ncccn3c2Nc2ccc3c(c2)OCCO3)cc1	none
O=C(CSc1nc2ccc(NC(=O)CSc3nnnn3Cc3ccccc3)cc2s1)Nc1ccccc1	HTR5A ag ctr 14
O=C(NCCS(=O)(=O)N1CCCCC1)c1ccccc1	none (no result: Hep lipid drop)
CCCn1c(SC(C(=O)Nc2cccc(OC)c2)c2ccccc2)nc2ccccc2c1=O (stereo not given)	HTR5A ag ctr 13
O=C(O)C[C@H]1c2cc(C(F)(F)F)ccc2S(=O)(=O)N1Cc1ccccc1	none (no result: Hep lipid drop)
O=c1oc(-c2cccs2)nc2ccccc12	HTR5A ag ctr 14
O=C(Cn1ccc(C(F)(F)F)n1)N=Nc1c(O)[nH]c2ccc(Br)cc12	none
CCOC(=O)c1c(C)nc2sc3c(c2c1-c1ccc(OC)cc1)NC(c1ccccc1)NC3=O (stereo not given)	none (no result: Hep lipid drop)
Cc1ccc(CN2C(=O)C(C)Nc3ncnc(N4CCN(c5ccccn5)CC4)c32)cc1 (stereo not given)	HTR5A inv ag 56, MOR-DOR inv ag 55 (no result: Hep lipid drop)
CC(C)N(C(=O)CSc1nc2ccccc2n1Cc1ccccc1)C(C)C	HTR5A ag ctr 10.0
CCOC(=O)c1c(C)oc2c1c(C(c1ccccc1)N1CCOCC1)c(O)c1ccccc12 (stereo not given)	none
Nc1c(C(=O)c2ccco2)oc2ccccc12	none (no result: HTR5A ag ctr, HTR5A inv ag, MOR-DOR ag, MOR-DOR inv ag)
CCOc1ccc(NC(=O)NCCN2CCN(c3cccc(C)c3C)CC2)cc1	HTR5A ag ctr 11
CC(C)Cc1cc(C(C)(C)C)ccc1OC(=S)N(C)C	none
CC(C)Cc1nnc(NC(=O)CSc2ncn[nH]2)s1	HTR5A ag ctr 13
CC1=C/C(=N\OS(=O)(=O)c2ccccc2)C(C(C)C)=CC1=O	HTR5A ag ctr 20, MOR-DOR ag 186
CCOc1ccccc1CN1CCN(CC2=Cc3cc(OC)ccc3OC2)CC1CCO (stereo not given)	none
CC(=O)Nc1ccc(C(=O)NCC(c2ccco2)N(C)C)cc1 (stereo not given)	none
N#CCCNS(=O)(=O)c1ccc(C(=O)OCC2CCCCC2)cc1	HTR5A ag ctr 12
COC(=O)CC1(C(=O)OC)Oc2ccc(Br)cc2C(=O)N1c1cc(Cl)c(Cl)cc1Cl (stereo not given)	none
Cc1ccc2oc(C(=O)Nc3nonc3C)c(C)c2c1	HTR5A ag ctr 11
CCn1c(Cc2cccs2)nnc1SCC(=O)Nc1ccc(OC)c(OC)c1	HTR5A ag ctr 9.7 (no result: Hep lipid drop)
C/C(=N/NS(=O)(=O)c1ccc(C)cc1)c1c[nH]c2ccccc12	HTR5A ag ctr 11
COc1ccc(C(=O)N/C(=C\c2ccco2)C(=O)NCCN2CCOCC2)cc1	none
O=C(O)CCC(=O)Nc1nnc(C(F)(F)F)s1	none (no result: Hep lipid drop)
COC(=O)[C@@]1(Cc2ccc(OC)cc2)[C@H]2c3cc(C(=O)N(C)C)[nH]c3C[C@H]2CN1C(=O)c1ccccc1	HTR5A ag ctr 14
O=C(O)c1ccc(CNS(=O)(=O)c2ccc3ccccc3c2)cc1	HTR5A ag ctr 9.9
O=C(Cc1ccccc1)NCC(=O)OCC(=O)c1ccc([N+](=O)[O-])cc1	none
Cc1cccc2c1NC(=O)C2=O	MOR-DOR inv ag 41 (no result: Hep lipid drop)
CC(=O)Nc1ccc(OCC(O)Cn2cncn2)cc1 (stereo not given)	none
Cc1nc2sc(C(c3ccc(Cl)cc3)N3CC(C)OC(C)C3)c(O)n2n1 (stereo not given)	HTR5A ag ctr 11 (no result: Hep lipid drop)
